Laboratory results from ChEMBL document CHEMBL1140074, “Aminoacyl-anthraquinone conjugates as telomerase inhibitors: synthesis, biophysical and biological evaluation” (J Med Chem, 2008).

How the values were obtained:
Homo sapiens [1] = species: Homo sapiens; experiment: Binding affinity to human telomeric DNA sequence assessed as stabilization of G-quadruplex at 10 uM by thermal denaturation
Method in brief: (§1)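 Fluorescence melting in a LightCycler of 0.25 µM telomeric oligonucleotide HTS (5'-FAM, 3'-methyl red) in LiP buffer (10 mM LiOH, 50 mM KCl, pH 7.4 with H3PO4). Samples were denatured at 95 °C for 5 min, then cooled and reheated at 0.5 °C/min in 1 °C steps with 2 min equilibration per step. Excitation 488 nm, emission 520 nm. ΔTm was taken relative to ligand-free DNA.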

Homo sapiens [2] = species: Homo sapiens; experiment: Binding affinity to human telomeric DNA sequence assessed as stabilization of G-quadruplex at 1 uM by thermal denaturation; method in brief: as §1
[3] = target: DNA polymerase I, thermostable (Thermus aquaticus, UniProt P19821); experiment: Inhibition of Taq polymerase
DNA polymerase I, thermostable, sequence (P19821 whole entry): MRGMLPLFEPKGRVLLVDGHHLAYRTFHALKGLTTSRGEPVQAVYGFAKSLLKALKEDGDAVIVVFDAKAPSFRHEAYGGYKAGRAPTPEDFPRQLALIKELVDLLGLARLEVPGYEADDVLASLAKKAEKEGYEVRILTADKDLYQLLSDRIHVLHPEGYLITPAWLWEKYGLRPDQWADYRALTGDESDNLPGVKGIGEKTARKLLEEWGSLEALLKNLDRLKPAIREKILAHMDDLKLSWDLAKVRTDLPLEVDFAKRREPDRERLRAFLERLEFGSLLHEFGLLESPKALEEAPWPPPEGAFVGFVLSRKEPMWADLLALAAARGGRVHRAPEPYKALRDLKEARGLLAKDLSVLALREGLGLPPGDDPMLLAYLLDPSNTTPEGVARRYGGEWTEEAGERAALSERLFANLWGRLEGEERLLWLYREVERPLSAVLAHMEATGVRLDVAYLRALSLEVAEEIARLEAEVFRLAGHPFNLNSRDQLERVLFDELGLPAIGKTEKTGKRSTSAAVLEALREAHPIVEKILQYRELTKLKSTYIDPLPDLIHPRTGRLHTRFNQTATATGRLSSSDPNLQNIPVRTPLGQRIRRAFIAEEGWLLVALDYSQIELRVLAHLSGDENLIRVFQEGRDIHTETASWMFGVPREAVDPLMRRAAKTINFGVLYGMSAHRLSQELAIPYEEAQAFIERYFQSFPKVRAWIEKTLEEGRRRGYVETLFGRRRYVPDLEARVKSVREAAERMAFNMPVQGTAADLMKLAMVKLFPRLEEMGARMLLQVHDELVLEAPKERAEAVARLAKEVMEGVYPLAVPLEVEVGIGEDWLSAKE
Method in brief: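 PCR with 2.5 ng pBR322 template and primers Tup/Tdown (0.5 µM) amplifying plasmid bases 906-1064. Compounds tested from 20 nM to 40 µM. Run 25 cycles of 94 °C, 65 °C and 72 °C (30 s each). Products resolved on 2% agarose in TBE and stained with ethidium bromide.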

[4] = target: Telomerase reverse transcriptase (Homo sapiens, UniProt O14746); experiment: Inhibition of telomerase in human JR8 cells by TRAP assay; format: cell-based
Telomerase reverse transcriptase, sequence (O14746 whole entry): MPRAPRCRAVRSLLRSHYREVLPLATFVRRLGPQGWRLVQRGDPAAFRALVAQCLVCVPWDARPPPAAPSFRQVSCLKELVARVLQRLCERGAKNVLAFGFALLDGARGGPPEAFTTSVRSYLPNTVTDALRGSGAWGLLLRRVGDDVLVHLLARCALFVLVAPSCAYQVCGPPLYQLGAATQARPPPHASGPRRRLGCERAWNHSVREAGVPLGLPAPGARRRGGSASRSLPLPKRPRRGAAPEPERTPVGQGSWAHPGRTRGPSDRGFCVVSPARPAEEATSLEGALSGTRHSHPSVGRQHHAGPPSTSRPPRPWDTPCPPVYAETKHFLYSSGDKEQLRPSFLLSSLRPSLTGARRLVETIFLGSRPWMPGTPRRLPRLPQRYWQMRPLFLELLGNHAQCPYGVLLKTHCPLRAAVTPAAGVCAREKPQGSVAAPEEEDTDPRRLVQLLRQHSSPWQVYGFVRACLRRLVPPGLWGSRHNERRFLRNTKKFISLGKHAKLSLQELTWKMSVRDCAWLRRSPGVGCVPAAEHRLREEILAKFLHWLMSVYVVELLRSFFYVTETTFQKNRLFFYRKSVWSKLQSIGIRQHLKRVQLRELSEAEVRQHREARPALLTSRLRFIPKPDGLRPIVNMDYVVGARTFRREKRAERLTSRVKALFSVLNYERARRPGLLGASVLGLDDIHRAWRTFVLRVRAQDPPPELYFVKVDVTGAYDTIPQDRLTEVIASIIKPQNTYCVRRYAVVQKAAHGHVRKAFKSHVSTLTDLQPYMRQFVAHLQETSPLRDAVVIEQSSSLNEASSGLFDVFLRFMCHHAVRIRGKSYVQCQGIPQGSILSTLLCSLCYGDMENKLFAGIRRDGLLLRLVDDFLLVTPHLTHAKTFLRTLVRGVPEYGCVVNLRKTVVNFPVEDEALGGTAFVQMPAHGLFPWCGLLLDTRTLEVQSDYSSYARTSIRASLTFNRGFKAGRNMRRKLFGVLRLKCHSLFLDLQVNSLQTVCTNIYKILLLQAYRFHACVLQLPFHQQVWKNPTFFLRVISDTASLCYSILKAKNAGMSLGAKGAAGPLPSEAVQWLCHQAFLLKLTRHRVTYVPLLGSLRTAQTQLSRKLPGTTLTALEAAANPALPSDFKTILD
Method in brief: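 Telomerase source was a CHAPS lysate of exponentially growing JR8 cells (500 ng protein per reaction). Elongation 30 min at 30 °C, then 30 PCR cycles. Products run on 10% PAGE with phosphorimager read-out, in triplicate. Drug levels kept below those inhibiting Taq.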

HeLa = experiment: Cytotoxicity against human HeLa cells expressing telomerase after 96 hrs by MTT assay; format: functional, cell-based
Method in brief: (§2)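 Cells grown in DMEM with 10% heat-inactivated FCS, penicillin/streptomycin, 37 °C, 5% CO2. Plated at 10000 cells/well and left overnight, then exposed to eight serial dilutions in triplicate for 96 h. MTT added to 0.8 mg/mL final for 2 h, formazan dissolved in DMSO, absorbance read at 540 nm. IC50 from sigmoidal dose-response fits.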

[5] = Cytotoxicity against human 293T cells expressing telomerase after 96 hrs by MTT assay; format: cell-based; settings: HEK-293T; method in brief: as §2

SMILES | ΔTm (Homo sapiens [1]) [°C] | ΔTm (Homo sapiens [2]) [°C] | EC50 [3] [µM] | EC50 [4] [µM] | IC50 (HeLa) [µM] | IC50 [5] [µM]
C[C@H](N)C(=O)NCC(=O)Nc1ccc2c(c1)C(=O)c1ccc(NC(=O)CNC(=O)[C@H](C)N)cc1C2=O | 9.2 | 6.1 | > 40 | 25 | 17 | 43
O=C(CNC(=O)[C@@H]1CCCN1)Nc1ccc2c(c1)C(=O)c1ccc(NC(=O)CNC(=O)[C@@H]3CCCN3)cc1C2=O | 15.6 | 6.1 | > 40 | 10 | 33 | > 100
C[C@H](N)C(=O)NCCC(=O)Nc1ccc2c(c1)C(=O)c1cc(NC(=O)CCNC(=O)[C@H](C)N)ccc1C2=O | 9 | 0.3 | > 40 | 15 | 64 | > 100
NCCC(=O)Nc1ccc2c(c1)C(=O)c1ccc(NC(=O)CCN)cc1C2=O | 18.1 | 9.1 | > 40 | 1.25 | > 100 | > 100
NCCNC(=O)c1ccc2c(c1)C(=O)c1cc(C(=O)NCCN)ccc1C2=O | 12.9 | 3.3 | > 40 | 15 | 100 | 100
NCCCC[C@H](N)C(=O)NCCNC(=O)c1ccc2c(c1)C(=O)c1cc(C(=O)NCCNC(=O)[C@@H](N)CCCCN)ccc1C2=O | 14.7 | 5.2 | > 40 | 3 | 84 | > 100
NCC(=O)NCC(=O)Nc1ccc2c(c1)C(=O)c1ccc(NC(=O)CNC(=O)CN)cc1C2=O | 8.6 | 0.4 | > 40 | 5 | 39 | > 100

Compounds with a lower EC50 [3], results first:

ΔTm (Homo sapiens [1]) [°C] | ΔTm (Homo sapiens [2]) [°C] | EC50 [3] [µM] | EC50 [4] [µM] | SMILES | IC50 (HeLa) [µM] | IC50 [5] [µM]
17.2 | 6.6 | 10 | 0.8 | NCCCC[C@H](N)C(=O)NCCC(=O)Nc1ccc2c(c1)C(=O)c1ccc(NC(=O)CCNC(=O)[C@@H](N)CCCCN)cc1C2=O | 100 | > 100
23.4 | 11.3 | 10 | 1.2 | NCCC(=O)Nc1ccc2c(c1)C(=O)c1cc(NC(=O)CCN)ccc1C2=O | 57 | 79
> 17 | 12 | 5 | 0.8 | NCCCC[C@H](N)C(=O)NCC(=O)Nc1ccc2c(c1)C(=O)c1ccc(NC(=O)CNC(=O)[C@@H](N)CCCCN)cc1C2=O | 27 | 34
15.9 | 7.9 | 10 | 0.8 | NCCCC[C@H](N)C(=O)NCCNC(=O)c1ccc2c(c1)C(=O)c1ccc(C(=O)NCCNC(=O)[C@@H](N)CCCCN)cc1C2=O | 100 | > 100
16.4 | 5.2 | 10 | 1.5 | N=C(N)NCCC[C@H](N)C(=O)NCCNC(=O)c1ccc2c(c1)C(=O)c1ccc(C(=O)NCCNC(=O)[C@@H](N)CCCNC(=N)N)cc1C2=O | 85 | > 100
